Among the data in ChEMBL document CHEMBL1152945, “Synthesis and biological activity of a fluorescent schweinfurthin analogue” (Bioorg Med Chem, 2009) are GI50, Activity and IC50 values, retold here.

As usually defined, the GI50 is the concentration giving 50% growth inhibition. High values mean lower sensitivity of the cells, low ones greater sensitivity of the cells. The pIC50 is −log10 of the IC50, conventionally taken in molar units.

Structures are written as SMILES. pIC50: −log10 of the molar value. Calls of active or inactive are those of the source. The calls are words filed in the database; no cut-off is given here.

One experiment relates to SF-539. Put plainly: Cytotoxicity against human SF539 cells after 44 hrs by MTT assay. Type of experiment: functional. The note with it: SF-539, 44 h. On the technique in general: Formazan colour is commonly taken as a measure of viable cells.
The test system of a further experiment is SNB-75. Put plainly: Cytotoxicity against human SNB75 cells after 44 hrs by MTT assay. Type of experiment: functional. The note with it: SNB-75, 44 h.
Experiment [1] deals with SF-295. Put plainly: Cytotoxicity against human SF295 cells after 44 hrs by MTT assay. Type of experiment: functional, cell-based. The settings on record: SF-295, 44 h. Summed up: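 SF-295 glioblastoma cells grown in RPMI 1640 with 10% fetal calf serum and pen-strep at 37 °C, 5% CO2. Plated in 24-well plates and dosed at 65% confluency. Thiazolyl blue tetrazolium added 44 h after treatment. At 48 h, HCl/Triton X-100/isopropanol solubiliser added, then overnight at 37 °C with gentle agitation. Absorbance read at 540 nm, 630 nm reference.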

Experiment [2] relates to SF-295. Put plainly: Inhibition of ROCK in human SF295 cells assessed as change in morphology at 10 uM after 24 hrs using DAPI staining by multi-photon microscopy. It is filed as cell-based. In a few lines:
(§1)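 Cells grown on sterile coverslips to 65% confluency, then treated. Then fixed in 3.7% formaldehyde for 15 min, permeabilized in 0.2% Triton X-100 for 4 min, blocked in 1% BSA for 30 min and stained 20 min with phalloidin for F-actin. Mounted in DAPI-containing medium, imaged by multi-photon microscopy. SF-295 kept in RPMI 1640; A549 in F-12; both with 10% FCS.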

Experiment [3] has as its system SF-295. Put plainly: Effect on morphology of human SF295 cells assessed as induction of ruffled F-actin at 10 uM after 24 hrs using DAPI staining by multi-photon microscopy. It is filed as functional, cell-based. In a few lines: as §1
In experiment [4] the test system is A549. Put plainly: Effect on morphology in human A549 cells assessed as induction of ruffled F-actin at 10 uM after 24 hrs using DAPI staining by multi-photon microscopy. Type of experiment: functional, cell-based. In a few lines:
as §1

Experiment [5] has as its system SF-295. Put plainly: Effect on cytosolic localization in human SF295 cells assessed as increase in fluorescence intensity at 100 nM by fluorescence microscopy. Type of experiment: functional, cell-based. In a few lines:
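SF-295 cells on sterile coverslips at 65% confluency, treated for varied intervals across a concentration range. Washed three times in complete medium to remove compound, mounted right away, and live compound fluorescence imaged by multi-photon microscopy against untreated-cell autofluorescence.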

The subject of experiment [6] is SF-295. Description: Effect on morphology of human SF295 cells at 500 nM after 24 hrs using DAPI staining by multi-photon microscopy. Type of experiment: functional, cell-based. In a few lines:
as §1

For experiment [7], the system named is A549. Description: Effect on morphology of human A549 cells at 500 nM after 24 hrs using DAPI staining by multi-photon microscopy. Type of experiment: functional, cell-based. In a few lines:
as §1

Experiment [8] concerns A549. Put plainly: Effect on morphology of human A549 cells at 500 nM after 48 hrs using DAPI staining by multi-photon microscopy. Type of experiment: functional, cell-based. Summed up: as §1
For experiment [9], the system named is A549. Put plainly: Cytotoxicity against human A549 cells after 44 hrs by MTT assay. It is filed as functional, cell-based. Summed up: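 A549 cells in F-12 medium with 10% fetal calf serum and pen-strep, 37 °C, 5% CO2, treated in 24-well plates at 65% confluency. MTT added 44 h after treatment; at 48 h, solubilizer (HCl, Triton X-100, isopropanol) added, overnight at 37 °C with gentle agitation. Absorbance read at 540 nm with 630 nm reference.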

The test system of experiment [10] is SF-295. Description: Effect on morphology of human SF295 cells at 500 nM after 48 hrs using DAPI staining by multi-photon microscopy. It is filed as functional, cell-based. In a few lines: as §1

As for `CC(C)=CCC/C(C)=C/Cc1c(O)cc(/C=C/c2cc(O)c3c(c2)C[C@@H]2C(C)(C)[C@H](O)[C@H](O)C[C@@]2(C)O3)cc1O` [SCHWEINFURTHIN A], the concentration for 50% growth inhibition (GI50) in the experiment with SF-539 was found to be 0.01 µM; in the experiment with SNB-75, 0.015 µM; in the experiment on SF-295 [1], 0.011 µM.
For `COc1cc(/C=C/c2cc(O)c(C/C=C(\C)CCC=C(C)C)c(O)c2)cc2c1O[C@]1(C)CC[C@@H](O)C(C)(C)[C@H]1C2`, the outcome with SF-295 [2] was Active.
Regarding `C[C@@H](N)[C@H]1CC[C@H](C(=O)Nc2ccncc2)CC1`, the outcome with SF-295 [3] and with A549 [4] was Active.
With `COc1cc(/C=C/c2cc(O)c(/C=C/c3cccc(O)c3)c(O)c2)cc2c1O[C@]1(C)CC[C@@H](O)C(C)(C)[C@H]1C2`, the result with SF-295 [2], with SF-295 [5], with A549 [9] and in the experiment on SF-295 [10] was Active. The negative logarithm of the IC50 (pIC50) in the experiment with SF-295 [1] is 6.10. Besides, the result in the experiment on SF-295 [6], in the experiment with A549 [7] and in the experiment on A549 [8] was inactive.
